Test system: HEK-293T
Test: Multiplex assay against HEK293T
Assay type: toxicity, cell-based
Settings: human
How it was run: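 Phenotypes for tubulin, mitochondrial mass and membrane permeability are expressed as per cents of healthy-nucleus cells. Cells were stained live at seeding with Hoechst33342, BioTracker Green Microtubule Cytoskeleton Dye, MitoTracker Red and Annexin V Alexa Fluor 680, then imaged after compound addition on a CQ1 microscope at 37°C and 5% CO2. Machine-learning gating in CellPathfinder separated Hoechst high-intensity objects from normal cells, divided normal cells by nuclear state (healthy, pyknosed, fragmented) and divided pyknosed cells into mitotic or apoptotic.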

[1] = 12 h, 1 µM, compound concentration 1 uM, replicate 1
[2] = 12 h, 1 µM, compound concentration 1 uM, replicate 2
[3] = 12 h, 10 µM, compound concentration 10 uM, replicate 1
[4] = 12 h, 10 µM, compound concentration 10 uM, replicate 2
[5] = 24 h, 1 µM, compound concentration 1 uM, replicate 1
[6] = 24 h, 1 µM, compound concentration 1 uM, replicate 2
[7] = 24 h, 10 µM, compound concentration 10 uM, replicate 1
[8] = 24 h, 10 µM, compound concentration 10 uM, replicate 2
[9] = 48 h, 1 µM, compound concentration 1 uM, replicate 1
[10] = 48 h, 1 µM, compound concentration 1 uM, replicate 2
[11] = 48 h, 10 µM, compound concentration 10 uM, replicate 1
[12] = 48 h, 10 µM, compound concentration 10 uM, replicate 2

## COc1cc(OC2CCN(C(C)=O)CC2)ccc1C(=O)N1CCC(N2C(=O)OCc3ccccc32)CC1
[1]
  Population Apoptotic (%): 28%
  Population Fragmented Nuclei (%): 5%
  Population Healthy Nuclei (%): 83%
  Population Hoechst High Intensity Objects (%): 7%
  Population Membrane Permeable-Phenotype (%): 0%
  Population Mitochondria Different-Phenotype (%): 37%
  Population Mitotic Cells (%): 71%
  Population Normal (%): 92%
  Population Pyknosed Nuclei (%): 11%
  Population Tubulin-Different-Phenotype (%): 26%
  Total Cell Count: 477
[2]
  Population Apoptotic (%): 48%
  Population Healthy Nuclei (%): 76%
  Population Mitochondria Different-Phenotype (%): 59%
  Population Mitotic Cells (%): 51%
  Population Pyknosed Nuclei (%): 18%
  Population Tubulin-Different-Phenotype (%): 21%
  Total Cell Count: 381
[3]
  Population Apoptotic (%): 40%
  Population Fragmented Nuclei (%): 9%
  Population Healthy Nuclei (%): 77%
  Population Hoechst High Intensity Objects (%): 8%
  Population Membrane Permeable-Phenotype (%): 0%
  Population Mitochondria Different-Phenotype (%): 57%
  Population Mitotic Cells (%): 60%
  Population Normal (%): 91%
  Population Pyknosed Nuclei (%): 13%
  Population Tubulin-Different-Phenotype (%): 47%
  Total Cell Count: 436
[4]
  Population Apoptotic (%): 67%
  Population Fragmented Nuclei (%): 4%
  Population Healthy Nuclei (%): 80%
  Population Hoechst High Intensity Objects (%): 6%
  Population Mitochondria Different-Phenotype (%): 77%
  Population Mitotic Cells (%): 32%
  Population Normal (%): 93%
  Population Pyknosed Nuclei (%): 14%
  Population Tubulin-Different-Phenotype (%): 40%
  Total Cell Count: 316
[5]
  Population Apoptotic (%): 28%
  Population Fragmented Nuclei (%): 9%
  Population Healthy Nuclei (%): 78%
  Population Hoechst High Intensity Objects (%): 4%
  Population Membrane Permeable-Phenotype (%): 2%
  Population Mitochondria Different-Phenotype (%): 25%
  Population Mitotic Cells (%): 71%
  Population Normal (%): 95%
  Population Pyknosed Nuclei (%): 11%
  Population Tubulin-Different-Phenotype (%): 17%
  Total Cell Count: 598
[6]
  Population Apoptotic (%): 48%
  Population Fragmented Nuclei (%): 7%
  Population Healthy Nuclei (%): 80%
  Population Hoechst High Intensity Objects (%): 6%
  Population Membrane Permeable-Phenotype (%): 0%
  Population Mitochondria Different-Phenotype (%): 40%
  Population Mitotic Cells (%): 51%
  Population Normal (%): 93%
  Population Pyknosed Nuclei (%): 12%
  Population Tubulin-Different-Phenotype (%): 15%
  Total Cell Count: 491
[7]
  Population Apoptotic (%): 31%
  Population Fragmented Nuclei (%): 8%
  Population Healthy Nuclei (%): 78%
  Population Hoechst High Intensity Objects (%): 3%
  Population Membrane Permeable-Phenotype (%): 0%
  Population Mitochondria Different-Phenotype (%): 44%
  Population Mitotic Cells (%): 68%
  Population Normal (%): 96%
  Population Pyknosed Nuclei (%): 13%
  Population Tubulin-Different-Phenotype (%): 36%
  Total Cell Count: 523
[8]
  Population Apoptotic (%): 49%
  Population Fragmented Nuclei (%): 7%
  Population Hoechst High Intensity Objects (%): 4%
  Population Mitochondria Different-Phenotype (%): 58%
  Population Mitotic Cells (%): 50%
  Population Normal (%): 95%
  Population Pyknosed Nuclei (%): 14%
  Population Tubulin-Different-Phenotype (%): 29%
  Total Cell Count: 393
[9]
  Population Apoptotic (%): 20%
  Population Fragmented Nuclei (%): 13%
  Population Healthy Nuclei (%): 78%
  Population Hoechst High Intensity Objects (%): 3%
  Population Membrane Permeable-Phenotype (%): 1%
  Population Mitochondria Different-Phenotype (%): 19%
  Population Mitotic Cells (%): 79%
  Population Normal (%): 96%
  Population Pyknosed Nuclei (%): 8%
  Population Tubulin-Different-Phenotype (%): 13%
  Total Cell Count: 902
[10]
  Population Apoptotic (%): 33%
  Population Fragmented Nuclei (%): 11%
  Population Healthy Nuclei (%): 80%
  Population Hoechst High Intensity Objects (%): 2%
  Population Mitochondria Different-Phenotype (%): 23%
  Population Mitotic Cells (%): 66%
  Population Normal (%): 97%
  Population Pyknosed Nuclei (%): 7%
  Population Tubulin-Different-Phenotype (%): 12%
  Total Cell Count: 655
[11]
  Population Apoptotic (%): 36%
  Population Fragmented Nuclei (%): 13%
  Population Healthy Nuclei (%): 78%
  Population Hoechst High Intensity Objects (%): 4%
  Population Membrane Permeable-Phenotype (%): 0%
  Population Mitochondria Different-Phenotype (%): 30%
  Population Mitotic Cells (%): 63%
  Population Normal (%): 95%
  Population Pyknosed Nuclei (%): 8%
  Population Tubulin-Different-Phenotype (%): 21%
  Total Cell Count: 813
[12]
  Population Fragmented Nuclei (%): 12%
  Population Healthy Nuclei (%): 80%
  Population Hoechst High Intensity Objects (%): 3%
  Population Mitochondria Different-Phenotype (%): 39%
  Population Normal (%): 96%
  Population Pyknosed Nuclei (%): 7%
  Population Tubulin-Different-Phenotype (%): 16%
  Total Cell Count: 625

— ChEMBL document CHEMBL5058577, “EUbOPEN Chemogenomics Library 2 (Multiplex)” (2022)
